Eight compounds from ChEMBL document CHEMBL1155856, “Synthesis and anti-inflammatory activity of 2-(2-aroylaroxy)-4,6-dimethoxy pyrimidines” (Bioorg Med Chem Lett, 2008) can be followed below.

SMILES strings stand for the structures. Activity calls are given as the source filed them. The rule behind the calls is not given here.

Data set [1] is filed under the species Oryctolagus cuniculus. Briefly: Inhibition of rabbit distal colon cyclooxygenase at 10 uM. A digest of the protocol:
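Microsomal fraction from rabbit distal colon mucosa, homogenized and washed in 0.1 M Tris pH 8.0, used fresh. Preincubated with test agent 10 min at 37 °C in Tris-HCl pH 8.0 with 2 mM reduced glutathione, 5 mM L-tryptophan and 1 µM hematin. Then 20 µM arachidonic acid with trace [1-14C]arachidonate added, 5 min at 37 °C. Stopped with cold ether/methanol/0.2 M citric acid. PGE2 separated by RP-HPLC and counted by scintillation; inhibition vs paired controls.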

Data set [2] has as its system Rattus norvegicus. The data set is described as follows: Antiinflammatory activity against carrageenan-induced acute paw edema in po dosed albino rat assessed as reduction of edema. Type of data set: functional. A digest of the protocol: (§1)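 Groups of five rats (125–160 g) dosed with test compound; 30 min later 0.2 mL of 1% carrageenan in 0.9% NaCl injected subcutaneously into the plantar aponeurosis of the hind paw. Paw volume read by water plethysmometer at baseline and at 3 h. Mean increase compared with carrageenan-only control group (five rats); % inhibition = (1 − Gt/Gc) × 100.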
Background: The carrageenan paw model is a standard test of acute inflammation.

Data set [3] concerns the target Phospholipase A2 (Rattus norvegicus) (UniProt P04055). The data set is described as follows: Inhibition of rat PLA2 using [14C]oleate labeled autoclaved Escherichia coli at 10 ug. A digest of the protocol: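 Enzyme amount set for 10–15% hydrolysis over 60 min at 37 °C. Stopped with 2.0 N HCl plus fatty-acid-free BSA, centrifuged at 20,000g for 5 min. Released [14C]oleic acid in the supernatant counted by liquid scintillation.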

The test system of data set [4] is Rattus norvegicus. Briefly: Toxicity in albino rat assessed as ulcerogenic activity at 200 mg/kg, po after 5 hrs. Format: organism-based. The arrangement: dose 200 mg/kg, route oral. As to conditions: in vivo. A digest of the protocol:
(§2)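 Groups of 10 rats (200–230 g) fasted 24 h, then given an oral dose of test compound; controls undosed. Killed 5 h after dosing. Stomach and small intestine examined under microscope for hyperaemia, epithelial shedding, petechiae, frank haemorrhage, and erosion or discrete ulceration with or without perforation; scored as % of animals affected.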

In data set [5] the test system is Rattus norvegicus. The data set is described as follows: Toxicity in albino rat with hyperemia assessed as ulcerogenic activity at 400 mg/kg, po after 5 hrs. As to conditions: in vivo. The arrangement: dose 400 mg/kg, route oral. Type of data set: organism-based. A digest of the protocol: as §2
For data set [6], the system named is Rattus norvegicus. The data set is described as follows: Antiinflammatory activity against carrageenan-induced acute paw edema in albino rat assessed as reduction of edema at 40 mg/kg, po after 3 hrs relative to control. Type of data set: functional. A digest of the protocol: as §1
A short description of data set [7]: Toxicity in po dosed albino mouse. Format: organism-based. The conditions noted are these: in vivo, read-out: ALD50. A digest of the protocol: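 Albino mice (25–30 g), in groups of 10, were given test compound at several dose levels. Percent mortality in each group was recorded 24 h after dosing. The approximate 50% lethal dose (ALD50) was calculated by Smith's method.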

The test system of data set [8] is Rattus norvegicus. The data set is described as follows: Antiinflammatory activity against carrageenan-induced acute paw edema in albino rat assessed as reduction of edema at 20 mg/kg, po after 3 hrs relative to control. Format: functional. A digest of the protocol:
as §1

In data set [9] the test system is Rattus norvegicus. Briefly: Toxicity in albino rat assessed as ulcerogenic activity at 400 mg/kg, po after 5 hrs. As to conditions: in vivo. The arrangement: dose 400 mg/kg, route oral. Format: organism-based. A digest of the protocol: as §2
Data set [10] deals with Rattus norvegicus. The data set is described as follows: Antiinflammatory activity against carrageenan-induced acute paw edema in albino rat assessed as reduction of edema at 80 mg/kg, po after 3 hrs relative to control. Format: functional. A digest of the protocol: as §1
For data set [11], the system named is Rattus norvegicus. Briefly: Toxicity in albino rat assessed as ulcerogenic activity at 100 mg/kg, po after 5 hrs. Type of data set: organism-based. The arrangement: dose 100 mg/kg, route oral. As to conditions: in vivo. A digest of the protocol:
as §2

Data set [12] concerns Rattus norvegicus. The data set is described as follows: Toxicity in albino rat with hyperemia assessed as ulcerogenic activity at 200 mg/kg, po after 5 hrs. Type of data set: organism-based. Further details: dose 200 mg/kg, route oral. The conditions noted are these: in vivo. A digest of the protocol:
as §2

The subject of data set [13] is Rattus norvegicus. Briefly: Toxicity in albino rat with hyperemia assessed as ulcerogenic activity at 100 mg/kg, po after 5 hrs. Format: organism-based. The arrangement: dose 100 mg/kg, route oral. The conditions noted are these: in vivo. A digest of the protocol:
as §2

Phospholipase A2 (Rattus norvegicus), sequence (P04055 whole entry): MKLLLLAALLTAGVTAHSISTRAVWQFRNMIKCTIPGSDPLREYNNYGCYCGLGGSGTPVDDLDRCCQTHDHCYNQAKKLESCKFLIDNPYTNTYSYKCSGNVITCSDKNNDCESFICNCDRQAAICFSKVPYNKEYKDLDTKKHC

The term ED50 denotes the midpoint of the dose-response relation. The term inhibition denotes the percentage by which the read-out fell short of the control. Low readings indicate little suppression, high ones strong suppression. What is called inhibition in vivo is the drop in the measured response relative to a control, in per cent. As for `COc1cc(OC)nc(Oc2ccc(C)cc2C(=O)c2ccc(Cl)cc2)n1`, the result in [1] was inactive. Besides, the ED50 in data set [2] turned out to be 77.5 mg/kg. Besides, in data set [3], the inhibition came out at 80%. Moreover, the Activity in data set [4] came to 50%; in data set [5], 60%; in [9], 80%; in data set [11] it was 40%; in [12] it was 40%; in [13], 20%. The inhibition in vivo at 40 mg/kg in [6] was 21.5%. Moreover, the LD50 in data set [7] was above 1000 mg/kg. The inhibition in vivo at 20 mg/kg in data set [8] was 11.5%. In addition, the inhibition in vivo at 80 mg/kg in data set [10] was 45.5%.
Take `CCCCC1C(=O)N(c2ccccc2)N(c2ccccc2)C1=O` [PHENYLBUTAZONE]: the inhibition amounted to 89% in data set [1] and 85% in data set [3]. The Activity was 60% in data set [4]; 90% in data set [5]; 90% in data set [9]; 30% in [11]; 60% in data set [12]; 30% in data set [13]. Moreover, the inhibition in vivo at 40 mg/kg in data set [6] was 34.1%. For the same compound, in [8], the inhibition in vivo at 20 mg/kg was 29.6%. The inhibition in vivo at 80 mg/kg in data set [10] is 51.9%.
As for `COc1cc(OC)nc(Oc2ccc(C)cc2C(=O)c2ccc(C)cc2)n1`, the inhibition in data set [1] worked out at 87%; in data set [3], 10%. Further, in data set [2], the ED50 was 60.2 mg/kg. The Activity in [4] is 30%; in data set [5] it was 100%; in data set [9], 40%; in data set [11] it was 20%; in data set [12] it was 70%; in data set [13] it was 50%. Besides, the inhibition in vivo at 40 mg/kg in [6] turned out to be 45.8%. Moreover, the LD50 in [7] was above 1000 mg/kg. In addition, the inhibition in vivo at 20 mg/kg in [8] is 20.2%. For the same compound, in data set [10], the inhibition in vivo at 80 mg/kg amounted to 55.3%.
Regarding `CC(=O)Oc1ccccc1C(=O)O` [ASPIRIN], the inhibition in [1] is 99%; in data set [3], 90%. The Activity came to 90% in data set [4]; 90% in data set [5]; 90% in [9]; 80% in data set [11]; 60% in data set [12]; 30% in data set [13]. Moreover, the inhibition in vivo at 40 mg/kg in data set [6] was found to be 38.8%. Further, the inhibition in vivo at 20 mg/kg in data set [8] came to 29.9%. Also, in [10], the inhibition in vivo at 80 mg/kg worked out at 61.4%.
Turning to `COc1cc(OC)nc(Oc2ccc(Cl)cc2C(=O)c2ccc(Cl)cc2)n1`, the inhibition was found to be 20% in data set [1] and 40% in [3]. Also, in data set [2], the ED50 amounted to 78.3 mg/kg. Also, the Activity is on record as 20% in data set [4]; 100% in data set [5]; 40% in data set [9]; 10% in [11]; 60% in data set [12]; 40% in [13]. The inhibition in vivo at 40 mg/kg in data set [6] came out at 29.5%. Further, the LD50 in data set [7] is above 1000 mg/kg. In addition, the inhibition in vivo at 20 mg/kg in data set [8] stood at 13.4%. Besides, the inhibition in vivo at 80 mg/kg in data set [10] turned out to be 58.7%.
`COc1cc(OC)nc(Oc2ccc(Br)cc2C(=O)c2ccc(Cl)cc2)n1`: the inhibition turned out to be 70% in data set [1] and 30% in data set [3]. For the same compound, the ED50 in [2] is 77.2 mg/kg. Further, the Activity in data set [4] was determined as 10%; in data set [5] it was 90%; in data set [9], 15%; in [11] it was 5%; in data set [12], 70%; in data set [13], 50%. The inhibition in vivo at 40 mg/kg in data set [6] stood at 33.2%. The LD50 in data set [7] was above 1000 mg/kg. Further, in data set [8], the inhibition in vivo at 20 mg/kg stood at 13.7%. In addition, in data set [10], the inhibition in vivo at 80 mg/kg worked out at 57.7%.
On to `COc1cc(OC)nc(Oc2ccc(F)cc2C(=O)c2ccc(C)cc2)n1`, for which the inhibition is 40% in data set [1] and 20% in data set [3]. Moreover, in data set [2], the ED50 is 62.5 mg/kg. In addition, the Activity in [4] is on record as 20%; in data set [5] it was 100%; in data set [9] it was 40%; in data set [11], 10%; in data set [12], 90%; in [13], 70%. For the same compound, in [6], the inhibition in vivo at 40 mg/kg was 29.1%. Further, the LD50 in [7] was above 1000 mg/kg. The inhibition in vivo at 20 mg/kg in [8] was 19.4%. The inhibition in vivo at 80 mg/kg in data set [10] was found to be 58.2%.
Turning to `COc1cc(OC)nc(Oc2ccc(F)cc2C(=O)c2ccc(Cl)cc2)n1`, the outcome in [1] was inactive. In addition, the ED50 in data set [2] turned out to be 51.2 mg/kg. In addition, the inhibition in data set [3] is 60%. Also, the Activity in data set [4] is on record as 20%; in data set [5], 90%; in data set [9], 12%; in data set [11] it was 10%; in data set [12], 60%; in [13], 30%. Moreover, the inhibition in vivo at 40 mg/kg in data set [6] is 48.6%. For the same compound, in [7], the LD50 was above 1000 mg/kg. Besides, the inhibition in vivo at 20 mg/kg in data set [8] turned out to be 29.9%. In addition, the inhibition in vivo at 80 mg/kg in data set [10] amounted to 88.6%.
